Screening data: PubChem BioAssay, several laboratories
Rows were chosen to be rich in hits. Some 2.3% of all compounds tested hit in one or more screens of this group.
C8 TRAIL sens: viability loss with TRAIL in NB7+C8 cells, primary screen, TRAIL sensitizer project, cell-based, ATPlite luminescence; 1% of 360,000 active; inhibition (viability loss, TRAIL sensitization), % at 10 µM; AID 624354, 2012;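 active means compounds causing at least 50% loss of cell viability in the single-dose screen, relative to plate controls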
STAT3 act: IL-6 driven STAT3 reporter potentiators, primary screen, U3A cells, luciferase, luminescence, MLSCN library | IL-6 STAT3-luciferase reporter; 100% = signal with IL-6 EC80 alone | activation (% of control), % at 5.6 µM | 0.91% of 190,000 active | AID 871, 2007;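 active means activation above the screen-wide mean of compound activation plus 3 SD, cut at about 130% in these data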;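 further: 0% = background luminescence of wells with medium and substrate only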
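Material: STAT3-luciferase reporter U3A cells. Controls: IL-6-treated wells, 100% activation. Read-out: % activation versus median of IL-6-stimulated wells. Probe or stimulus: IL-6 stimulus at 33 ng/mL final. Timing: compound 1 h, then IL-6 6 h at 37 °C. Signal: reporter luminescence signal.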
STAT1 blocker: STAT1 signaling inhibitors, primary screen, cell-based, HTS, luciferase reporter; NIH 3T3 STAT1-luciferase reporter, IFN-gamma, luminescence; inhibition, % at 5.5 µM; 0.35% of 200,000 active; AID 920, 2007;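 active means inhibition above a set limit, the mean inhibition across all tested compounds plus 3 SD, cut at about 34% in these data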;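 further: 0% = IFN-gamma with DMSO and 100% = IFN-gamma with 300 µM nifuroxazide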
STAT3 blocker: IL-6 driven STAT3 reporter inhibitors, primary screen, U3A cells, luciferase, luminescence, MLSCN library. IL-6 STAT3-luciferase reporter; host cell line lacks STAT1. inhibition, % at 5.5 µM. 0.89% of 190,000 active;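 active means inhibition above the mean inhibition across all screened compounds plus 3 SD, cut at about 44% in these data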;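 further: 0% = DMSO only wells and 100% = 100 µM nifuroxazide control wells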
HSP90 inh: HSP90 inhibitors, primary screen, cell lysate, luminescence; Rabbit reticulocyte lysate, luciferase refolding luminescence, 3 h; inhibition, % at 5.6 µM; 0.91% of 290,000 active; Heat shock protein HSP 90 (rabbit reticulocyte lysate; luciferase refolding);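 active means inhibition above the screen-wide mean plus 3 SD, computed separately per campaign, cut at about 16% in these data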;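 further: 0% = DMSO wells and 100% = 60 µM geldanamycin wells; inhibitors lower the luminescence because luciferase stays unfolded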
PPC-1+TRAIL kill: compounds killing PPC-1 cancer cells with TRAIL present, primary screen, TRAIL potentiator project, ATPLite luminescence, uHTS. 0.41% of 220,000 active. PPC-1 cells + TRAIL, ATPLite viability luminescence. cell killing (% activity), % at 4 µM or 5 µM;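 active means cell killing above 50% in the first pass at 4 µM, then a duplicate retest at 5 µM averaging 50% or more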;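 further: plate controls were cells with TRAIL plus DMSO for no effect and medium-only wells lacking cells for full effect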
* hit, by the source's call; . = not tested or not shown.

SMILES	C8 TRAIL sens	STAT3 act	STAT1 blocker	STAT3 blocker	HSP90 inh	PPC-1+TRAIL kill
O=C(O)CCCC(=O)N1CCc2cc(S(=O)(=O)N3CCc4ccccc43)ccc21	7	122	5	-22	0	8
Cc1cc(C(=O)COC(=O)c2ccc[nH]c2=O)c(C)n1-c1ccccc1	72*	59	36*	49*	0	62*
O=C(CCCC(=O)OCC(=O)c1ccc(Cl)cc1Cl)Nc1cc(C(F)(F)F)ccc1Cl	3	101	3	5	-1	5
COC(=O)c1ccc2nc(NC(=O)C(C)C)sc2c1	25	75	-37	32	14	31
CCOC(=O)c1c(NC(=O)COc2ccccc2OCC)sc2c1CC(C)(C)NC2(C)C	91*	.	.	.	.	.
COc1ccc2nc(NNC(=O)c3cc(=O)c4ccccc4o3)sc2c1	48*	.	-15	.	12	16
Cc1ccc(S(=O)(=O)/N=C2\C=C(NS(=O)(=O)c3ccccc3)C(=O)c3ccccc32)cc1	-17	.	.	.	.	.
Cc1cc(C)n2nc(C(=O)Nc3ccc4c(c3)OCCO4)nc2n1	51*	.	.	.	.	.
CC(=O)Oc1ccc2c(=O)c(-c3nc4ccccc4s3)coc2c1	69*	72	-9	39	-1	37
CCNc1ccccc1CP(=O)(c1ccccc1)c1ccccc1O (stereo not given)	.	.	.	.	2	.
Cc1ccc(OCC(=O)Nc2sc3c(c2C#N)CC(C)(C)NC3(C)C)cc1	18	102	-8	2	-4	13
Cc1nc(NC(=O)CN2CCN(c3ccccc3F)CC2)sc1C(=O)N(C)C	0	.	.	.	16*	.
CCn1c(C)nc2cc(C(=O)N/N=C/c3cccc(O)c3O)ccc21	52*	86	-21	21	-1	17
Cc1ccc2c(n1)sc1c(-c3ccccc3)c(C#N)c(N)nc12	13	135*	0	-35	1	35
COc1ccc(/C=N/Nc2cc(C)nc3ccc(OC)cc23)c(OC)c1	89*	.	.	.	0	.
Nc1nc(-c2ccc(-c3ccccc3)cc2)cs1	59*	82	-43	23	-3	8
Cc1ccc(S(=O)(=O)N2CCCCC2C)cc1[N+](=O)[O-] (stereo not given)	1	.	.	.	16*	.
Cc1ccc(C)c(/C=C(\C(=O)O)c2ccc(S(=O)(=O)N3CCCCC3)s2)c1	1	106	4	-2	0	-3
O=C(Nc1ccccc1Cl)NC1(C(=O)NCCCN2CCOCC2)CCCCC1	1	97	5	7	5	8
CCOc1cc(CNc2ccc3c(c2)OCCO3)cc(Br)c1OCC	-6	97	-3	9	16*	-9
CC(C)NC(=O)CC(=O)N/N=C/c1ccc(Br)cc1	-1	99	-3	8	-3	13
Cn1cnc([N+](=O)[O-])c1Sc1nc(N)nc2c1ncn2C1OC(CO)C(O)C1O (stereo not given)	71*	.	.	.	.	.
O=C1N(Nc2ccccc2)C(c2ccc(Br)cc2)C12CCCCC2 (stereo not given)	2	99	0	5	-5	-15
COC(=O)c1c(NC(=O)c2ccc(OC(C)C)cc2)sc2c1CC(C)(C)NC2(C)C	72*	.	-5	.	14	23
O=c1cc(-c2ccccc2)oc2ccc3ccccc3c12	88*	.	.	.	.	.
SMILES	C8 TRAIL sens	STAT3 act	STAT1 blocker	STAT3 blocker	HSP90 inh	PPC-1+TRAIL kill
C=C1/C(=C\C=C2/CCC[C@]3(C)[C@@H]([C@H](C)CCCC(C)(C)O)CC[C@@H]23)C[C@@H](O)C[C@@H]1O	.	.	.	.	26*	8
O=C(Nc1ccccc1C(=O)N/N=C/c1ccc(O)cc1)c1ccccc1	79*	.	.	.	13	29
CC(C)(C)c1ccc(C(=O)Nc2cccc(S(=O)(=O)NC3=NCCC3)c2)cc1	86*	.	.	.	.	.
Cn1cnc(Sc2ncnc3nc[nH]c23)c1[N+](=O)[O-]	62*	.	.	.	4	4
Cc1sc(NC(=S)NC(=O)CCc2ccccc2)c(C(N)=O)c1C	-31	156*	-15	-62	-3	6
O=C(c1ccc2c(c1)OCO2)N(CC1CCCO1)C1(C(=O)NC2CCCCC2)CCCCC1 (stereo not given)	4	102	8	-5	4	7
Cc1ccnc(NC(=O)c2ccc(C(=O)c3ccccc3)cc2)c1	69*	.	.	.	.	.
CC1=NN(c2ccccc2)C(=O)/C1=C\c1ccc(Oc2ccc([N+](=O)[O-])cc2[N+](=O)[O-])cc1	-3	107	11	-4	16*	1
Cc1cc(NC(=O)C(=O)NCc2cccc(Cl)c2)no1	-5	.	.	.	5	11
Cc1nc2nc(C)n(CCN3CCOCC3)c(=O)c2c(-c2cccc([N+](=O)[O-])c2)c1C(=O)CCCCCCCCCCN1CCC(c2ccccc2)(c2ccccc2)CC1	92*	.	.	.	.	.
O=C(CCl)N1N=C(c2ccco2)CC1c1cccs1 (stereo not given)	92*	77	24	29	-4	5
c1ccc(Oc2ccc(-c3ccn[nH]3)cc2)cc1	0	.	.	.	-2	22
O=C(Nc1ccc2c(c1)OCCO2)c1cc(F)c(F)cc1Cl	20	.	.	.	0	.
O=C(Nc1ccc2c(c1)OCCO2)c1cccc(Br)c1	50	.	.	.	2	.
O=C(CN1CCN(Cc2ccc(F)cc2)C1=O)NC1CCCC1	6	111	0	1	1	-5
COc1ccc(C(=O)Nc2ccccc2C(=O)NCc2cccnc2)cc1OC	-1	.	.	.	0	.
CCc1nc2ccc(C(=O)N3CCN(CC)CC3)cc2nc1CC	3	.	.	.	-2	.
COc1cccc2sc(N(CCCN(C)C)C(=O)c3ccc(S(=O)(=O)N4CCc5ccccc5C4)cc3)nc12	83*	.	.	.	2	.
COC(=O)Nc1nc2c(s1)CCCC2	-2	95	5	12	4	16
O=C(c1ccc(Cl)c(S(=O)(=O)N2CCCCC2)c1)N1CCN(Cc2ccccc2)CC1	-2	.	.	.	-2	.
C=CCn1c(SCC(=O)NC(=O)NC)nnc1C1CCCCC1	7	95	1	14	3	4
Cc1nc2cc(NC(=O)Nc3cccc([N+](=O)[O-])c3)ccc2n1C	59*	.	.	.	6	.
CC1Sc2ccc(S(=O)(=O)N3CCC(C(=O)NCc4ccco4)CC3)cc2NC1=O (stereo not given)	18	.	.	.	-4	.
COc1ccc(S(=O)(=O)N(C)CC(=O)Nc2ccc(C(N)=O)cc2)cc1OC	-11	90	10	13	5	25
CC(=O)N(C)c1ccc(N=Nc2ccc3ncccc3c2)cc1	62*	.	.	.	.	.
CC1(C)Cc2ccccc2-c2nnc(SCc3ccccc3)n21	5	77	1	29	-1	-1
CCCCN(C)S(=O)(=O)c1ccc(C(=O)N=c2sc3cc(NC(C)=O)ccc3n2C)cc1	-14	94	-8	7	-3	17
O=C(N/N=C\c1cccc(OC(=O)c2ccco2)c1)c1ccc2c(c1)OCO2	86*	64	-21	43	15	53*
